# From ChEMBL document CHEMBL1142368, “The discovery of adamantyl-derived, inhaled, long acting beta(2)-adrenoreceptor agonists” (Bioorg Med Chem Lett, 2008)
# What was measured:
# [1] = Distribution coefficient, log D of the compound; format: physicochemical; conditions: octanol/water
# [2] = Metabolic stability in human liver microsomes; format: ADME, Microsome; conditions: read-out: Stability
# Homo sapiens = species on record: Homo sapiens; assay: Selectivity for human recombinant adrenergic beta2 receptor over human recombinant adrenergic beta-1 receptor
# Procedure, shortened: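 Cell-based functional agonist assay using recombinant human β2 receptor expressed in CHO cells, compared against human β1 receptor.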
# [3] = Oral bioavailability in rat; format: ADME, organism-based; conditions: in vivo
# Procedure, shortened: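 Rats received the compound orally and intravenously in a crossover study.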
# [4] = Volume of distribution in iv dosed rat; format: ADME, organism-based; conditions: in vivo
# Procedure, shortened: (§1)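 Rats were given the compound intravenously, and volume of distribution, clearance and half life were determined from that dosing.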
# [5] = Clearance in iv dosed rat; format: ADME, organism-based; conditions: in vivo; procedure, shortened: as §1
# [6] = Half life in iv dosed rat; format: ADME, organism-based; conditions: in vivo; procedure, shortened: as §1
Structure (SMILES),half-life [2] [min],Selectivity ratio (Homo sapiens),bioavailability [3] [%],Vd [4] [L/kg],clearance [5] [mL/min/kg],half-life [6] [min],logD [1]
C[C@H](Cc1cccc(CC(=O)NCC2CCCCC2)c1)NC[C@H](O)c1ccc(O)c(CO)c1,3,6790,,,,,1.5
C[C@H](Cc1cccc(CC(=O)NC2CCCCCCC2)c1)NC[C@H](O)c1ccc(O)c(CO)c1,2,192,,,,,1.9
C[C@H](Cc1cccc(CC(=O)NCC2CCCCCC2)c1)NC[C@H](O)c1ccc(O)c(CO)c1,,1890,,,,,2

# Continued, in another order:
half-life [2] [min],Selectivity ratio (Homo sapiens),bioavailability [3] [%],Vd [4] [L/kg],clearance [5] [mL/min/kg],half-life [6] [min],Structure (SMILES),logD [1]
2,547,,,,,C[C@H](Cc1cccc(CC(=O)NCC23CC4CC(CC(C4)C2)C3)c1)NC[C@H](O)c1ccc(O)c(CO)c1,2.5
4,6340,,,,,C[C@H](Cc1cccc(CC(=O)NCc2ccc(Cl)c(Cl)c2)c1)NC[C@H](O)c1ccc(O)c(CO)c1,
2,2210,< 5,14,103,96,C[C@H](Cc1cccc(CC(=O)NC23CC4CC(CC(C4)C2)C3)c1)NC[C@H](O)c1ccc(O)c(CO)c1,2.1
2,451,,,,,C[C@H](Cc1cccc(CC(=O)NC2C3CC4CC(C3)CC2C4)c1)NC[C@H](O)c1ccc(O)c(CO)c1 (stereo partly drawn),2.1
